The values below come from ChEMBL document CHEMBL5252546, “Salutaxel, a Conjugate of Docetaxel and a Muramyl Dipeptide (MDP) Analogue, Acts as Multifunctional Prodrug That Inhibits Tumor Growth and Metastasis” (J Med Chem, 2018).

Usually inhibition in vivo stands for the change of the read-out against control, counted positive when it falls. As a reminder, the AUC(0-t) is the area under the concentration-time curve up to a stated or last time point. By Cmax is commonly meant the highest concentration seen after dosing. By clearance is commonly meant a measure of how efficiently the substance is removed, as volume per time. As a reminder, the Tmax is the time from dosing to the highest level. What is called MRT inf is a mean duration of stay, worked out from the concentration-time curve. Broadly, the IC50 is the concentration at which inhibition is half-maximal. As a reminder, the AUC(0-inf) is the area under the concentration-time curve extrapolated to infinity. By MRT is commonly meant the average time that molecules of a dose stay in the body.

Data set [1] concerns 4T1. Kind of data set: Antitumor activity against mouse 4T1 cells xenografted with BALB/c mouse assessed as decrease in tumor weight at 5.7 mg/kg,iv administrated once per week for 4 weeks. Format: functional, organism-based. Summed up:
(§1)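 4T1 cells injected into mammary fat pads of BALB/c mice. Dosing iv once per week for 4 weeks, saline vehicle; single-agent arms were given alone or with the peptide component (5b or 6). Endpoints were body weight, tumour volume, tumour weight, lung metastatic nodule count and lung metastasis score. Mean ± SEM, n = 10; ANOVA and Student's t test.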

Data set [2] has as its system 4T1. Description: Antitumor activity against mouse 4T1 cells xenografted with BALB/c mouse assessed as inhibition of tumor growth at 5.7 mg/kg,iv in presence of compound 6 administrated once per week for 4 weeks. Format: functional. The conditions noted are these: 4T1, 672 h. Summed up:
as §1

For data set [3], the system named is 4T1. Description: Antitumor activity against mouse 4T1 cells implanted in BALB/c mouse assessed as decrease in serum TIMP-1 level at 5.7 mg/kg,iv administrated once per week for 4 weeks in presence of MDA-205 by ELISA. Format: functional, organism-based. In general terms: An ELISA detects its analyte on a solid surface through an enzyme-linked reagent.
Data set [4] is described as follows: Toxicity in BALB/c mouse injected with mouse 4T1 cells assessed as body weight loss at 5.7 mg/kg,iv administrated once per week for 4 weeks. Conditions: in vivo, 672 h. Format: organism-based.
Another data set in a line: in vivo. Conditions: mouse, tumor, iv, 5.7 mg/kg.
In data set [5] the test system is 4T1. Description: Antitumor activity against mouse 4T1 cells implanted in BALB/c mouse assessed as decrease in lung MMP2 expression level at 5.7 mg/kg,iv administrated once per week for 4 weeks by western blot assay. The format is functional, organism-based. An outline of the steps: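 4T1 cells injected into mammary fat pads of BALB/c mice. Saline vehicle or test article given iv once weekly for 4 weeks. Spleen, lung and tumor lysates immunoblotted for MMP2/MMP9 with β-actin as loading control. Bands averaged over five mice per group, representative of two independent experiments.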
(A western blot detects proteins with antibodies after separation by electrophoresis.)

Data set [6] can be described thus: Cmax in male Beagle dog at 2 mg/kg,iv measured upto 24 hrs. The format is ADME, organism-based, Canis lupus familiaris. Also on record: dose 2 mg/kg, time < 24 hrs, route iv. Conditions: in vivo. Summed up: (§2)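 Beagle dogs were given a single iv infusion at 1, 2 or 4 mg/kg. Plasma parent drug and released docetaxel were followed over time. Cmax, Tmax, AUC, MRT, t1/2, CL and Vss were reported by sex and for all dogs combined.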

Data set [7] is described as follows: Volume of distribution at steady state in male Beagle dog at 4 mg/kg,iv measured upto 24 hrs. The format is ADME, organism-based, Canis lupus familiaris. The conditions noted are these: in vivo, read-out: Vdss.
Data set [8] in a line: AUC (0-t) in mouse plasma implanted with mouse 4T1 cells at 10 mg/kg,iv measured upto 72 hrs. The format is ADME, organism-based. Also on record: dose 10 mg/kg, time < 72 hrs, route iv. An outline of the steps:
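4T1 tumor-bearing mice (4T1 cells implanted in the mammary fat pad) received a single iv dose of 10 mg/kg. Plasma and tumor tissue were sampled up to 72 h, with n = 6. Levels of parent and of released docetaxel were measured. AUC came from noncompartmental analysis, reported as mean ± SD.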

Data set [9] in a line: Clearance in female rat at 2 mg/kg,iv measured upto 24 hrs. The format is ADME, organism-based. Conditions: in vivo. Summed up: (§3)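 Rats were given a single iv injection at 2, 4 or 8 mg/kg. Plasma parent drug and released docetaxel were followed over time. Cmax, Tmax, AUC, MRT, t1/2, CL and Vss were reported for males, females and all animals combined.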
Data set [10] is described as follows: Drug metabolism in rat bile assessed as metabolite docetaxel formation at 4 mg/kg,iv measured after 24 hrs. Format: ADME, organism-based. Conditions: in vivo.
Data set [11] is described as follows: Toxicity in Beagle dog assessed as decrease in body temperature at 1 to 4 mg/kg,iv. Format: organism-based, Canis lupus familiaris. Conditions: in vivo, dose 1-4 mg/kg.
Data set [12] in a line: Clearance in female Beagle dog at 4 mg/kg,iv measured upto 24 hrs. The format is ADME, organism-based, Canis lupus familiaris. The conditions noted are these: in vivo. Summed up: as §2
Data set [13] in a line: Tmax in female Beagle dog at 1 mg/kg,iv measured upto 24 hrs. Conditions: in vivo. Format: ADME, organism-based, Canis lupus familiaris.
Data set [14] in a line: Stability in mouse plasma assessed as compound remaining at 40 uM incubated for 6 hrs. The format is ADME, cell-free.
Data set [15] is described as follows: AUC (0-t) in female rat at 8 mg/kg,iv measured upto 24 hrs. The format is ADME, organism-based. Also on record: dose 8 mg/kg, time < 24 hrs, route iv. Conditions: in vivo. An outline of the steps: (§4)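 Single iv dose: rats 2, 4 or 8 mg/kg by intravenous injection; Beagle dogs 1, 2 or 4 mg/kg by intravenous infusion. Plasma concentration–time data were analysed by sex and pooled. Reported parameters: Cmax, Tmax, AUC0−t, AUC0−∞, MRT0−∞, t1/2, CL, Vss, given as mean ± SD.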

Data set [16] can be described thus: Drug metabolism in rat bile assessed as metabolite MDA-205 formation at 4 mg/kg,iv measured after 24 hrs. The format is ADME, organism-based. The conditions noted are these: in vivo.
Data set [17] in a line: Volume of distribution at steady state in male rat at 8 mg/kg,iv measured upto 24 hrs. The format is ADME, organism-based. Conditions: in vivo, read-out: Vdss.
The nature of data set [18]: Prodrug conversion in mouse tumor implanted with mouse 4T1 cells assessed as Cmax of docetaxel at 4 mg/kg,iv measured upto 72 hrs. Format: ADME, organism-based, Neoplasm. The arrangement: time < 72 hrs, dose 4 mg/kg, route iv. Conditions: in vivo.
Data set [19] in a line: MRT (0 to infinity) in Beagle dog at 1 mg/kg,iv measured upto 24 hrs. Format: ADME, organism-based, Canis lupus familiaris. Conditions: in vivo.
Data set [20] can be described thus: Plasma protein binding in human plasma incubated for 4 hrs. Conditions: read-out: PPB (converted). The format is ADME, cell-free.
The next data set deals with NCI-H522. Description: Antiproliferative activity against human NCI-H522 cells assessed inhibition of cell growth incubated for 72 hrs by SRB assay. Format: functional, cell-based. The conditions noted are these: NCI-H522, 72 h.
A short description of data set [21]: Toxicity in BALB/c mouse xenografted with human NCI-H1975 cells assessed as body weight loss at 10 mg/kg,iv administrated once per week for 3 weeks. Format: organism-based. Conditions: in vivo, 504 h. On the technique in general: In xenograft studies the graft and the host belong to different species.
A short description of data set [22]: Drug concentration in rat brain at 4 mg/kg,iv measured after 24 hrs. The conditions noted are these: in vivo. Format: ADME, organism-based. Summed up:
(§5)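 Rats received 4 mg/kg iv. Parent drug and released docetaxel were assayed in tissues and plasma from the first sampling at 0.25 h to 24 h. The lower limit of quantitation was 200 ng/g.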

Data set [23] can be described thus: AUC (0-infinity) in male Beagle dog at 2 mg/kg,iv measured upto 24 hrs. The conditions noted are these: in vivo. The arrangement: time < 24 hrs, dose 2 mg/kg, route iv. Format: ADME, organism-based, Canis lupus familiaris. Summed up: as §4
Data set [24] is described as follows: Prodrug conversion in mouse tumor implanted with mouse 4T1 cells assessed as MRT of docetaxel at 4 mg/kg,iv measured upto 72 hrs. The conditions noted are these: in vivo. Format: ADME, organism-based, Neoplasm.
Data set [25] can be described thus: Clearance in male rat at 8 mg/kg,iv measured upto 24 hrs. The format is ADME, organism-based. Conditions: in vivo. An outline of the steps:
as §3

The subject of data set [26] is 4T1. Kind of data set: Antitumor activity against mouse 4T1 cells implanted in BALB/c mouse assessed as decrease in spleen MDSC cells at 10 mg/kg,iv measured after 28 days (reference value: 38%). Format: functional. The conditions noted are these: time 28 day. Also on record: scale not given: the % may be the effect or the level left.
Data set [27] is described as follows: Clearance in female rat at 4 mg/kg,iv measured upto 24 hrs. The format is ADME, organism-based. Conditions: in vivo. Summed up:
as §3

A short description of data set [28]: Drug distribution in rat lung at 4 mg/kg,iv measured by 0.25 hrs. Format: ADME, organism-based. The conditions noted are these: in vivo. Summed up: as §5
For data set [29], the system named is 4T1. Kind of data set: Antitumor activity against mouse 4T1 cells implanted in BALB/c mouse assessed as decrease in serum IL-6 level at 10 mg/kg,iv administrated once per week for 4 weeks by ELISA. Format: functional, organism-based. An outline of the steps:
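4T1 fat-pad model in BALB/c mice, iv 5–20 mg/kg once weekly for 4 weeks, with vehicle and naive groups; serum MMP9, TIMP-1, IL-6 and S100A9 measured by mouse ELISA kits.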

A short description of data set [30]: AUC (0-infinity) in male rat at 8 mg/kg,iv measured upto 24 hrs. The format is ADME, organism-based. The arrangement: dose 8 mg/kg, time < 24 hrs, route iv. Conditions: in vivo. An outline of the steps: as §4
A short description of data set [31]: Cmax in mouse tumor implanted with mouse 4T1 cells at 10 mg/kg,iv measured upto 72 hrs. Also on record: time < 72 hrs, dose 10 mg/kg, route iv. Format: ADME, organism-based, Neoplasm. Summed up: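 BALB/c mice carried 4T1 cells implanted in the mammary fat pad and received a single iv dose of 10 mg/kg. Parent drug and released docetaxel were assayed in plasma and tumor tissue up to 72 h. Parameters came from noncompartmental analysis, n = 6, mean ± SD.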

Data set [32] is described as follows: Tmax in male rat at 8 mg/kg,iv measured upto 24 hrs. The format is ADME, organism-based. Conditions: in vivo.

Each structure is given as a SMILES string. The source made the active and inactive calls. The calls are words filed in the database; no cut-off is given here.

With `CC(=O)O[C@@]12CO[C@@H]1C[C@H](O)[C@@]1(C)C(=O)[C@H](O)C3=C(C)[C@@H](OC(=O)[C@H](O)[C@@H](NC(=O)OC(C)(C)C)c4ccccc4)C[C@@](O)([C@@H](OC(=O)c4ccccc4)[C@H]21)C3(C)C` [DOCETAXEL ANHYDROUS], the result in the data set on 4T1 [1] and with 4T1 [3] was Active. In the data set with 4T1 [2], the inhibition in vivo at 5.7 mg/kg is 15.4%. Besides, in data set [4], the Activity entry is recorded as “Non-Toxic”. In “in vivo”, the AUC(0-t) at 72 h came to 27 µM·h. For the same compound, the outcome in the data set with 4T1 [5] was inactive.
For `CC(=O)O[C@@]12CO[C@@H]1C[C@H](O)[C@@]1(C)C(=O)[C@H](O)C3=C(C)[C@@H](OC(=O)[C@H](OC(=O)CCC(=O)NCCCC[C@H](NC(=O)CC[C@@H](NC(=O)[C@H](C)NC(=O)/C=C/c4ccc(F)cc4Cl)C(N)=O)C(=O)O)[C@@H](NC(=O)OC(C)(C)C)c4ccccc4)C[C@@](O)([C@@H](OC(=O)c4ccccc4)[C@H]21)C3(C)C`, the figures for the Cmax in [6], in data set [18] and in data set [31] were 10800 ng/mL, 2390 nM and 140 nM, respectively. The values for the Vd in [7] and in data set [17] were 0.075 L/kg and 0.096 L/kg, respectively. Also, the AUC(0-t) at 72 h in data set [8] was found to be 3.33 µM·h. The clearance was found to be 7.73 mL/min/kg in [9], 3.85 mL/min/kg in [12], 2.55 mL/min/kg in [25] and 5.13 mL/min/kg in data set [27]. Moreover, the Drug metabolism entry in data set [10] and in data set [16] was “Metabolite_Detected” in each case. Further, the Activity entry is recorded as “Toxic” in [11], “Non-Toxic” in [21] and 20.2% in the data set on 4T1 [26]. For the same compound, the Tmax in data set [13] was 30 min; in data set [32], 4.98 min. In data set [14], the Stability entry is reported as “Stable”. This compound also displayed an area under the curve AUC(0-t) at 24 h in [15] of 39300 ng·h/mL. The MRT inf in [19] amounted to 15.2 min. In addition, the fraction unbound at 4 h in data set [20] is 0.007. This compound gave a concentration for half-maximal inhibition (IC50) in the data set with NCI-H522 of 0.0163 µM. Further, the Drug uptake entry in [22] and in data set [28] was “Active” in each case. Besides, the AUC(0-inf) in data set [23] is 4890 ng·h/mL; in data set [30], 52800 ng·h/mL. For the same compound, the mean residence time (MRT) in [24] was 87.4 h. Also, the outcome with 4T1 [29] was Active.
